Data taken from ChEMBL document CHEMBL1129264, “Mercaptoacyl dipeptides as orally active dual inhibitors of angiotensin-converting enzyme and neutral endopeptidase” (1996).

What was measured:
Assay type in all cases: organism-based
[1] = molecular target: T1, Angiotensin-converting enzyme (Rattus norvegicus) (UniProt P47820); test: Compound was tested for plasma inhibition of Angiotensin I converting enzyme activity in the conscious rat. Expressed as Inhibition of AI pressor response at 4 hr at a dose of 13.1 mg/kg po; parameters: dose 13.1 mg/kg
T1 sequence (whole entry): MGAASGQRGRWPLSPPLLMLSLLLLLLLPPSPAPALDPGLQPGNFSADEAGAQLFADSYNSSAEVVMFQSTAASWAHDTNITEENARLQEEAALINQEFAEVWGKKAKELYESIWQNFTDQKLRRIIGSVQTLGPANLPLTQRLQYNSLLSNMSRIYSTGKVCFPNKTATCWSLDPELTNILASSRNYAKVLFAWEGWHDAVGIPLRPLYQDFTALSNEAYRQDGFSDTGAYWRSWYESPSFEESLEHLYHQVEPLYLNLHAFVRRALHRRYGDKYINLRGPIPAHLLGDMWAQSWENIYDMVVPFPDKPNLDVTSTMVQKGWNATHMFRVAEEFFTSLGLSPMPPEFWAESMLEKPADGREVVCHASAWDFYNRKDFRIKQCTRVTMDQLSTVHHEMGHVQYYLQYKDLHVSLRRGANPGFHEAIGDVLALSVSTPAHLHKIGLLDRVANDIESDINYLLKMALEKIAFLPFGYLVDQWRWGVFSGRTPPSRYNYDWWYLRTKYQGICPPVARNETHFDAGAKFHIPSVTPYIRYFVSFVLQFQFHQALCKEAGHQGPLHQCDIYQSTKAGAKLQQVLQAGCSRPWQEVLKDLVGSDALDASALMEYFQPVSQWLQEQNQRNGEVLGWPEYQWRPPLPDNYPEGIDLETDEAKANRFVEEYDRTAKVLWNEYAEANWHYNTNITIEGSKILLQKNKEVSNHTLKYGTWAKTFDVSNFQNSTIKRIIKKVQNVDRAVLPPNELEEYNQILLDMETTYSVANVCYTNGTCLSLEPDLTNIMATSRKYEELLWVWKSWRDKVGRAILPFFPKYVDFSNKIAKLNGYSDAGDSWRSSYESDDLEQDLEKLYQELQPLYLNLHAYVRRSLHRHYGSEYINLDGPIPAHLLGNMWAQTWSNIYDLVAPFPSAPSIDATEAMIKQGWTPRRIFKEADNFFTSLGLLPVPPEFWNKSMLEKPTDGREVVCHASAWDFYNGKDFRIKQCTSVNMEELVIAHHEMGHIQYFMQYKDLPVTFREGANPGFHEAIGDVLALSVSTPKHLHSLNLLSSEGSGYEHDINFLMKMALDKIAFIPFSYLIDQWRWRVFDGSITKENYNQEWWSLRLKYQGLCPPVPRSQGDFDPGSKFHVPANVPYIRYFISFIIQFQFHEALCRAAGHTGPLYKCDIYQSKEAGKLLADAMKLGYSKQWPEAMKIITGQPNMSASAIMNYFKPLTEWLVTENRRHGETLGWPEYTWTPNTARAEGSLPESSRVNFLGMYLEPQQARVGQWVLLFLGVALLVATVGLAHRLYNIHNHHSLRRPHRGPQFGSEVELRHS
In short: (§1)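 Male conscious normotensive Sprague-Dawley rats (275-390 g), prepared under methohexital sodium (75 mg/kg ip) with femoral arterial and venous catheters. The next day, pressor responses to three angiotensin-I challenges (300 ng/kg iv) were recorded. Compound was then given orally and angiotensin-I challenges were repeated at set times. Percent inhibition is relative to the mean of the three baseline responses.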

[2] = molecular target: T1, Angiotensin-converting enzyme (Rattus norvegicus); test: Compound was tested for plasma inhibition of Angiotensin I converting enzyme activity in the conscious rat. Expressed as Inhibition of AI pressor response at 6 hr at a dose of 13.1 mg/kg po; parameters: dose 13.1 mg/kg; in short: as §1
[3] = molecular target: T1, Angiotensin-converting enzyme (Rattus norvegicus); test: Compound was tested for plasma inhibition of Angiotensin I converting enzyme activity in the conscious rat. Expressed as Inhibition of AI pressor response at 1 hr at a dose of 13.1 mg/kg po; parameters: dose 13.1 mg/kg
In short: (§2)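 Male conscious normotensive Sprague-Dawley rats (275-390 g), given femoral arterial and venous catheters under methohexital sodium (75 mg/kg ip) anesthesia. Next day, pressor responses to three angiotensin-I challenges (300 ng/kg iv) recorded by direct arterial pressure. Compound then dosed orally, and AI challenge repeated at set times. Each post-dose response compared with the mean of the three baseline responses, giving % inhibition.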

[4] = molecular target: T1, Angiotensin-converting enzyme (Rattus norvegicus); test: Compound was tested for plasma inhibition of Angiotensin I converting enzyme activity in the conscious rat. Expressed as Inhibition of AI pressor response at 2 hr at a dose of 13.1 mg/kg po; parameters: dose 13.1 mg/kg; in short: as §2
[5] = molecular target: T1, Angiotensin-converting enzyme (Rattus norvegicus); test: Compound was tested for plasma inhibition of Angiotensin I converting enzyme activity in the conscious rat. Expressed as Inhibition of AI pressor response at 1 hr at a dose of 12.8 mg/kg po; parameters: dose 12.8 mg/kg; in short: as §2
[6] = molecular target: T1, Angiotensin-converting enzyme (Rattus norvegicus); test: Compound was tested for plasma inhibition of Angiotensin I converting enzyme activity in the conscious rat. Expressed as Inhibition of AI pressor response at 4 hr at a dose of 10 mg/kg po; parameters: dose 10 mg/kg; in short: as §2
[7] = molecular target: T1, Angiotensin-converting enzyme (Rattus norvegicus); test: Compound was tested for plasma inhibition of Angiotensin I converting enzyme activity in the conscious rat. Expressed as Inhibition of AI pressor response at 2 hr at a dose of 12.8 mg/kg po; parameters: dose 12.8 mg/kg; in short: as §2
[8] = molecular target: T1, Angiotensin-converting enzyme (Rattus norvegicus); test: Compound was tested for plasma inhibition of Angiotensin I converting enzyme activity in the conscious rat. Expressed as Inhibition of AI pressor response at 6 hr at a dose of 12.8 mg/kg po; parameters: dose 12.8 mg/kg; in short: as §1
[9] = molecular target: T1, Angiotensin-converting enzyme (Rattus norvegicus); test: Compound was tested for plasma inhibition of Angiotensin I converting enzyme activity in the conscious rat. Expressed as Inhibition of AI pressor response at 6 hr at a dose of 10 mg/kg po; parameters: dose 10 mg/kg; in short: as §1
[10] = molecular target: T1, Angiotensin-converting enzyme (Rattus norvegicus); test: Compound was tested for plasma inhibition of Angiotensin I converting enzyme activity in the conscious rat. Expressed as Inhibition of AI pressor response at 2 hr at a dose of 10 mg/kg po; parameters: dose 10 mg/kg; in short: as §2
[11] = molecular target: T1, Angiotensin-converting enzyme (Rattus norvegicus); test: Compound was tested for plasma inhibition of Angiotensin I converting enzyme activity in the conscious rat. Expressed as Inhibition of AI pressor response at 1 hr at a dose of 10 mg/kg po; parameters: dose 10 mg/kg; in short: as §2
[12] = molecular target: T1, Angiotensin-converting enzyme (Rattus norvegicus); test: Compound was tested for plasma inhibition of Angiotensin I converting enzyme activity in the conscious rat. Expressed as Inhibition of AI pressor response at 4 hr at a dose of 12.8 mg/kg po; parameters: dose 12.8 mg/kg; in short: as §2
[13] = molecular target: T1, Angiotensin-converting enzyme (Rattus norvegicus); test: Compound was tested for plasma inhibition of Angiotensin I converting enzyme activity in the conscious rat. Expressed as Inhibition of AI pressor response at 6 hr at a dose of 11.7 mg/kg po; parameters: dose 11.7 mg/kg; in short: as §1
[14] = molecular target: T1, Angiotensin-converting enzyme (Rattus norvegicus); test: Compound was tested for plasma inhibition of Angiotensin I converting enzyme activity in the conscious rat. Expressed as Inhibition of AI pressor response at 2 hr at a dose of 11.7 mg/kg po; parameters: dose 11.7 mg/kg; in short: as §2
[15] = molecular target: T1, Angiotensin-converting enzyme (Rattus norvegicus); test: Compound was tested for plasma inhibition of Angiotensin I converting enzyme activity in the conscious rat. Expressed as Inhibition of AI pressor response at 1 hr at a dose of 11.7 mg/kg po; parameters: dose 11.7 mg/kg; in short: as §2
[16] = molecular target: T1, Angiotensin-converting enzyme (Rattus norvegicus); test: Compound was tested for plasma inhibition of Angiotensin I converting enzyme activity in the conscious rat. Expressed as Inhibition of AI pressor response at 4 hr at a dose of 11.7 mg/kg po; parameters: dose 11.7 mg/kg; in short: as §2
[17] = molecular target: T1, Angiotensin-converting enzyme (Rattus norvegicus); test: Compound was tested for plasma inhibition of Angiotensin I converting enzyme activity in the conscious rat. Expressed as Inhibition of AI pressor response at 2 hr at a dose of 14.3 mg/kg po; parameters: dose 14.3 mg/kg; in short: as §2
[18] = molecular target: T1, Angiotensin-converting enzyme (Rattus norvegicus); test: Compound was tested for plasma inhibition of Angiotensin I converting enzyme activity in the conscious rat. Expressed as Inhibition of AI pressor response at 4 hr at a dose of 14.3 mg/kg po; parameters: dose 14.3 mg/kg; in short: as §1
[19] = molecular target: T1, Angiotensin-converting enzyme (Rattus norvegicus); test: Compound was tested for plasma inhibition of Angiotensin I converting enzyme activity in the conscious rat. Expressed as Inhibition of AI pressor response at 6 hr at a dose of 14.3 mg/kg po; parameters: dose 14.3 mg/kg; in short: as §1
[20] = molecular target: T1, Angiotensin-converting enzyme (Rattus norvegicus); test: Compound was tested for plasma inhibition of Angiotensin I converting enzyme activity in the conscious rat. Expressed as Inhibition of AI pressor response at 1 hr at a dose of 14.3 mg/kg po; parameters: dose 14.3 mg/kg; in short: as §2

Row | Compound | inhibition [5] | inhibition [6] | inhibition [7] | inhibition [8] | inhibition [12] | further results
1 | CCCCOC(=O)[C@H](Cc1ccc(O)cc1)NC(=O)C1(NC(=O)[C@H](SC(=O)COC)C(C)C)CCCC1 | – | – | – | – | – | inhibition [1]: 58%; inhibition [2]: 54%; inhibition [3]: 76%; inhibition [4]: 75%
2 | CCOC(=O)[C@H](CCc1ccccc1)N[C@H]1CCc2ccccc2N(CC(=O)O)C1=O | – | 39% | – | – | – | inhibition [9]: 16%; inhibition [10]: 77%; inhibition [11]: 100%
3 | CCOC(=O)[C@H](Cc1ccc(O)cc1)NC(=O)C1(NC(=O)[C@H](SC(=O)CN(C)C)C(C)C)CCCC1 | 70% | – | 63% | 18% | 35% | –
4 | CCOC(=O)[C@H](Cc1ccc(O)cc1)NC(=O)C1(NC(=O)[C@H](SC(C)=O)C(C)C)CCCC1 | – | 83% | – | – | – | inhibition [9]: 47%; inhibition [10]: 81%; inhibition [11]: 86%
5 | CCOC(=O)[C@H](Cc1ccc(OC)cc1)NC(=O)C1(NC(=O)[C@H](SC(=O)COC)C(C)C)CCCC1 | – | – | – | – | – | inhibition [13]: 52%; inhibition [14]: 91%; inhibition [15]: 81%; inhibition [16]: 76%
6 | CCOC(=O)[C@H](Cc1ccc(O)cc1)NC(=O)C1(NC(=O)[C@H](SC(=O)C(C)(C)C)C(C)C)CCCC1 | 8% | – | 17% | 19% | 14% | –
7 | CCOC(=O)[C@H](Cc1ccc(OC(=O)c2ccccc2)cc1)NC(=O)C1(NC(=O)[C@H](SC(C)=O)C(C)C)CCCC1 | – | – | – | – | – | inhibition [17]: 30%; inhibition [18]: 36%; inhibition [19]: 10%; inhibition [20]: 45%

Continued, in another order:

Row | inhibition [5] | inhibition [6] | inhibition [7] | inhibition [8] | inhibition [12] | Compound | further results
8 | 75% | 65% | 70% | 58% | – | CCCCOC(=O)[C@H](Cc1ccc(OC)cc1)NC(=O)C1(NC(=O)[C@H](SC(C)=O)C(C)C)CCCC1 | –
9 | 64% | – | 52% | 16% | 31% | CCOC(=O)[C@H](Cc1ccc(OC(C)=O)cc1)NC(=O)C1(NC(=O)[C@H](SC(C)=O)C(C)C)CCCC1 | –
